This is a sample that favours compounds with a hit; in the whole collection about 1.8% have one here.
RanGTP-Impb inh: disruptors of Ran-importin-beta complex formation – biochemical, FRET, CFP-Ran, YFP-importin-beta, homogeneous, primary screen; cell-free CFP-Ran/YFP-importin-beta FRET ratio; inhibition, % (no concentration beside the values); 1.1% of 300,000 active; AID 2216;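 active = more than half of the replicate wells show a fall in the fluorescence ratio signal beyond about 16%, limit read from the data, passing the limit was not always enough; inconclusive = exactly half of the replicate wells pass the set limit; inactive = fewer than half of replicates pass the limit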
Runt-SMMHC FRET: blocks binding of human RUNX1 Runt domain to CBFb-SMMHC; Q01196+Q13951; Cerulean-Runt/Venus-CBFb-SMMHC FRET ratio 530/480, 1 h; inhibition, % at 20 µM; 0.74% of 220,000 active; AID 1434;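 active = mean inhibition across duplicate retests at 20 µM reaching about 50%, limit read from the data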;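 note: inhibitors lower the FRET ratio by blocking Runt binding to CBFb-SMMHC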
Target sequence (Q01196 whole entry, looked up, the tested form may be a part): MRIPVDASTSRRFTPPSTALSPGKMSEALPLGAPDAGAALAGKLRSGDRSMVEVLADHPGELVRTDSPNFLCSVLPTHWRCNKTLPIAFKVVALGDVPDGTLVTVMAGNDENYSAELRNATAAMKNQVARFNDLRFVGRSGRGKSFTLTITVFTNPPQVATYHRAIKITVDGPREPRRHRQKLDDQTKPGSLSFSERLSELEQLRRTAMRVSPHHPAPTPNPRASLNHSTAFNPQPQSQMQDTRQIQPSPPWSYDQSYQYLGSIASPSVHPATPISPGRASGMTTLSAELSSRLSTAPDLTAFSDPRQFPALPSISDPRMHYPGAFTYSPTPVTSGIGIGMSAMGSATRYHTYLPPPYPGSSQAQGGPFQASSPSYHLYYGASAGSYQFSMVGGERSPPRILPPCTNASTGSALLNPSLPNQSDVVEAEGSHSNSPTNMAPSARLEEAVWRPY
Target sequence (Q13951 whole entry, looked up, the tested form may be a part): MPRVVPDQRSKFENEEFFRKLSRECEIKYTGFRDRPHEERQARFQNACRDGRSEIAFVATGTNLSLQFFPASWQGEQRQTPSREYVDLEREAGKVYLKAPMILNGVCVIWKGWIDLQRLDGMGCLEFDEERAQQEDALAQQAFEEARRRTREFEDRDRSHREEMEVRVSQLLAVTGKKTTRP
Runt-CBFb FRET: inhibitors of human RUNX1 Runt domain binding to CBFb; Q01196+Q13951; Cerulean-Runt/Venus-CBFb FRET ratio 530/480, 1 h; inhibition, % at 20 µM; 0.46% of 220,000 active;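 active = inhibition over about 50% at 20 µM in the single-dose screen, limit read from the data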
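Assay system: Cerulean-Runt domain / Medium: Tris 50 mM pH 7.5, KCl, K2SO4, 0.01% BSA / Timing: protein complex preformed 1 h, compound exposure 1 h, room temperature, dark / Measured by: FRET, excitation 422 nm, emission at 530 and 480 nm / Evaluation: loss of energy transfer signal / Control set: 5 µM unlabeled CBFb as full-inhibition high control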
Hck Nef HTS: blocks Nef-activated human Hck kinase; AID 463187; P08631; Recombinant Hck-YEEI plus Nef, Z-Lyte FRET kinase assay; inhibition, % at 20 µM; 0.68% of 220,000 active;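 active = Hck-Nef kinase inhibition above about 50%, limit read from the data; inactive = inhibition below that limit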
Runt-CBFb TRFRET: disrupts human RUNX1 Runt domain binding to CBFb; AID 1502; TR-FRET RUNX1 Runt domain-CBFb binding; 20% of 480 active; inhibition, % at 20 µM; shares compounds with Runt-CBFb FRET; in the data active = inhibition above about 40%
Each line names hits and unclear results; the compound was inactive in the other large screens (follow-up assays come after a bar, where shown).

Oc1ccc(-c2cnns2)c(O)c1	Runt-CBFb FRET 73.3 (no result: Runt-SMMHC FRET) | Runt-CBFb TRFRET 57.6
COC(=O)C1=C(CSc2nc3c(cc2C#N)CN(C)CC3)OC(N)=C(C#N)C1c1ccccc1F (stereo unspecified)	RanGTP-Impb inh 24, Runt-CBFb FRET 58 (no result: Runt-SMMHC FRET) | Runt-CBFb TRFRET 55
Cc1cccc(NC(=O)Nc2c(C)n(C)n(-c3ccccc3)c2=O)c1C	none (no result: Runt-SMMHC FRET, Runt-CBFb FRET, Hck Nef HTS)
CC(C)(C)C(=O)CSc1ncccn1	Runt-CBFb FRET 58.2 | Runt-CBFb TRFRET 69.6
CCN(CC)c1ccc2cc(C(=O)Nc3cccnc3N3CCOCC3)c(=O)oc2c1	Runt-SMMHC FRET 79, Runt-CBFb FRET 59 (no result: RanGTP-Impb inh, Hck Nef HTS) | Runt-CBFb TRFRET inactive
Cc1cc(O)c(-c2cc(O)c(C)cc2O)cc1O	Runt-SMMHC FRET 80, Runt-CBFb FRET 58 | Runt-CBFb TRFRET 43
CCN=C1S/C(=C\c2cc(Br)c(O)c(OC)c2)C(=O)N1CC	none (no result: Runt-SMMHC FRET, Runt-CBFb FRET, Hck Nef HTS)
O=C(Nc1ccc(Cl)c(Cl)c1)N(CCCN1CCOCC1)Cc1cccs1	none
Cc1cccn2c(=O)c3cc(C#N)c(=N)n(Cc4ccncc4)c3nc12	RanGTP-Impb inh 73.7, Runt-SMMHC FRET 129.9, Runt-CBFb FRET 70.3 | Runt-CBFb TRFRET inactive
CCOC(=O)CC(=O)CSc1nc(CC)c(C)cc1C#N	Runt-CBFb FRET 53 | Runt-CBFb TRFRET inactive
S=c1nccc(-c2cccs2)[nH]1	Runt-CBFb FRET 65.1 | Runt-CBFb TRFRET inactive
O=C1CC(c2ccco2)CC(O)=C1C=NCCO (stereo unspecified)	Runt-CBFb FRET 81 | Runt-CBFb TRFRET inactive
Cc1cc(OCC(=O)NC2CC2)c2c(C)c(C)c(=O)oc2c1	none (no result: Runt-SMMHC FRET, Runt-CBFb FRET, Hck Nef HTS)
Cc1cc(C)nc(SCNC(=O)c2ccc(F)cc2)n1	Runt-CBFb FRET 53 | Runt-CBFb TRFRET inactive
CCN1CCc2nc(NC(=O)C(c3ccccc3)c3ccccc3)sc2C1	RanGTP-Impb inh inconclusive, Runt-SMMHC FRET 106, Runt-CBFb FRET 51 | Runt-CBFb TRFRET inactive
Oc1ccc(-c2csc(-c3cccnc3)n2)cc1O	Runt-CBFb FRET 53 | Runt-CBFb TRFRET 68
O=C(CSc1nc2ccccc2o1)c1cc2ccccc2oc1=O	none (no result: RanGTP-Impb inh)
CCOC(=O)C1CCN(CCC(=O)Nc2ccc(Br)c(C)c2)CC1	none (no result: Runt-SMMHC FRET, Runt-CBFb FRET, Hck Nef HTS)
COc1ccc(Nc2cc(C)c3ccc(O)cc3n2)cc1	none
CCC(C)(C)n1nnnc1C(c1ccc2ncccc2c1)N1CCN(c2ccc(O)cc2)CC1 (stereo unspecified)	Runt-CBFb FRET 53.6 | Runt-CBFb TRFRET inactive
CN(C)c1oc(/C=C/c2ccccc2)nc1C#N	Runt-SMMHC FRET 122, Runt-CBFb FRET 63, Hck Nef HTS 71 | Runt-CBFb TRFRET inactive
C/C(=C/Cc1c(O)cc2oc(C)cc(=O)c2c1O)COC1OC(CO)C(O)C(O)C1O (stereo unspecified)	none (no result: RanGTP-Impb inh)
O=C(NNC(=O)c1cc(O)c(O)c(O)c1)NC1CCCCC1	Runt-CBFb FRET 55.1 | Runt-CBFb TRFRET 61.3
Cc1cccc(C)c1NC(=O)CN1C(=O)S/C(=C\c2cccn2-c2cccc(C(=O)O)c2)C1=O	none
Cc1cc(C)nc(Sc2ncnc(N)c2[N+](=O)[O-])n1	Runt-CBFb FRET 58.5 | Runt-CBFb TRFRET inactive
CC(=O)c1ccc(N2CCN(C(=O)[C@H](C)NC(=O)c3ccccc3Cl)CC2)cc1	none (no result: Runt-SMMHC FRET, Runt-CBFb FRET, Hck Nef HTS)
Cc1ccc(C2C(C#N)=C(N)SC(N)=C2C#N)cc1	none (no result: RanGTP-Impb inh)
N#CC1(NC(=O)CN2c3cccc4cccc(c34)S2(=O)=O)CCCCC1	none (no result: Runt-SMMHC FRET, Runt-CBFb FRET, Hck Nef HTS)
O=C(NC1CCCCCC1)c1ccc[nH]c1=S	Runt-SMMHC FRET 59.8, Runt-CBFb FRET 53.6 | Runt-CBFb TRFRET inactive
Cc1ccc(C)c(/C=N/Nc2nc3ccccc3c(=O)n2O)c1	Runt-CBFb FRET 50.7 | Runt-CBFb TRFRET inactive
O=c1cc(O)c2sc(Nc3cccc(C(F)(F)F)c3)nc2[nH]1	Runt-CBFb FRET 60 | Runt-CBFb TRFRET inactive
CC1(C)C(N(O)C(=O)Nc2ccccc2)N(c2cccc(Cl)c2)C(=O)N1O (stereo unspecified)	Runt-CBFb FRET 53 | Runt-CBFb TRFRET inactive
N=C1/C(=C\c2ccc(-c3ccc(C(=O)O)cc3)o2)C(=O)N=C2SC=C(c3ccccc3)N12	Hck Nef HTS 103.0
CC1=CC(c2ccc(Cl)cc2)n2nc(NS(=O)(=O)c3ccc(C)cc3)nc2N1 (stereo unspecified)	RanGTP-Impb inh inconclusive (no result: Runt-SMMHC FRET)
CCc1ccc(C2=NN(C(=O)CCC(=O)O)C(c3cccs3)C2)cc1 (stereo unspecified)	none (no result: Runt-SMMHC FRET, Runt-CBFb FRET, Hck Nef HTS)
Cc1nc(N)c(C#N)c(-c2cccnc2)c1-c1ccccc1	none (no result: Runt-SMMHC FRET, Runt-CBFb FRET, Hck Nef HTS)
Nc1nc2ncc(CNc3ccc(C(=O)N[C@@H](CCC(=O)O)C(=O)O)cc3)nc2c(=O)[nH]1	none (no result: Runt-SMMHC FRET, Runt-CBFb FRET, Hck Nef HTS)
O=C1C(O)CC2c3ccccc3CC3(CCCC3)N12 (stereo unspecified)	Runt-CBFb FRET 58 | Runt-CBFb TRFRET inactive
CCOC(=O)/C(C#N)=C/c1c(N2CCN(Cc3ccc4c(c3)OCO4)CC2)nc2c(C)cccn2c1=O	none
Fc1ccc(C2CC(c3ccco3)=Nc3ccccc3S2)cc1 (stereo unspecified)	Runt-CBFb FRET 50.8 | Runt-CBFb TRFRET inactive
CCn1c(C)c(C(=O)c2ccccc2)c(C#N)c1C(=O)O	none (no result: Runt-SMMHC FRET, Runt-CBFb FRET, Hck Nef HTS)
Cn1c(=O)nc2n(Cc3ccccc3)c3ccccc3cc-2c1=O	RanGTP-Impb inh 121, Runt-SMMHC FRET 82, Runt-CBFb FRET 90 | Runt-CBFb TRFRET inactive
O=C(c1ccccc1)c1ccccc1N1C(=O)C=CC1=O	Runt-SMMHC FRET 69.9, Runt-CBFb FRET 64.4 | Runt-CBFb TRFRET inactive
CCOC(=O)N1CCN(c2nc(=S)n(-c3ccccc3)c(C)c2C(C)=O)CC1	none
Cc1nnc(SCCC(=O)Nc2ccccc2Cl)o1	none (no result: Runt-SMMHC FRET, Runt-CBFb FRET, Hck Nef HTS)
Cc1ccc2[nH]c(=O)c(COC(=O)C3CCCCC3)cc2c1	none
c1ccc2c(c1)[nH]c1ccccc12	none (no result: Runt-SMMHC FRET, Runt-CBFb FRET, Hck Nef HTS)
CCOC(=O)c1cnc2ccc(C)cc2c1Sc1ccc(F)cc1	Runt-CBFb FRET 85.8 | Runt-CBFb TRFRET inactive
CN(C)c1cccc(C(=O)OCc2cc(=O)oc3cc(O)ccc23)c1	RanGTP-Impb inh inconclusive, Runt-SMMHC FRET 80.8, Runt-CBFb FRET 84.6 | Runt-CBFb TRFRET 52.0
Cc1cc(C)nc(SCC(=O)c2cc3ccccc3oc2=O)n1	Runt-CBFb FRET 54 | Runt-CBFb TRFRET inactive
COc1ccc(N2CC(C(=O)N[C@H](C(=O)NC(C)c3ccccc3)C(C)C)CC2=O)cc1 (stereo partly specified)	none (no result: Runt-SMMHC FRET, Runt-CBFb FRET, Hck Nef HTS)
CN1C[C@@H]2C(c3ccccc3)C3(c4ccc(C#N)cc4)CC2(C3)[C@H]1c1ccccc1 (stereo partly specified)	none
O=c1oc2c(-c3ccc([N+](=O)[O-])cc3)cc(O)cc2s1	Runt-CBFb FRET 56.0 | Runt-CBFb TRFRET inactive
Cc1ccc(NC(=O)CSc2nccn2C)cc1F	none (no result: Runt-SMMHC FRET, Runt-CBFb FRET, Hck Nef HTS)
O=[N+]([O-])c1ccc(C2CC(c3ccccc3)=Nc3ccccc3S2)cc1 (stereo unspecified)	Runt-CBFb FRET 56.2 | Runt-CBFb TRFRET inactive
O=C(C1=C(O)C(=O)N(CCCN2CCOCC2)C1c1ccccn1)c1cc2ccccc2o1 (stereo unspecified)	none

Assay outcomes (PubChem BioAssay)
